Screening results as filed in PubChem BioAssay.
A selection: hits, their analogues and other compounds. The true share with any hit is near 3.3%.
PglD inh: inhibitors of Campylobacter jejuni PglD acetyltransferase; purified PglD enzyme, DTNB colorimetric CoA detection; inhibition, % at 12.5 µM; hit rate 0.098% among 360,000; in the data active = inhibition above about 16%, passing the limit was not always enough
C2C12 statin: suppressors of simvastatin-induced myotoxicity in C2C12 myotubes; ATP luminescence, 48 h; scaled: DMSO 0, geranylgeraniol control 100; rescue of ATP level, % at 7.49 µM; hit rate 0.78% among 330,000;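 active = mean ATP rescue above about 67%, or every replicate alone reaching that limit, limit read from the data, passing the limit was not always enough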;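 also: myotubes were challenged with 10 µM simvastatin during compound exposure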
E-sel inducer: E-selectin induction on HUVECs. P16581. HUVEC E-selectin immunofluorescence imaging; normalized: neutral wells 0, TNF-alpha wells 100. activation, % at 7.58 µM. hit rate 0.37% among 260,000. AID 686992;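 active = mean E-selectin-positive cell signal at least 10% of the positive control, reached in at least 60% of replicates, without over 20% cell loss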
Target sequence (P16581 whole entry, looked up): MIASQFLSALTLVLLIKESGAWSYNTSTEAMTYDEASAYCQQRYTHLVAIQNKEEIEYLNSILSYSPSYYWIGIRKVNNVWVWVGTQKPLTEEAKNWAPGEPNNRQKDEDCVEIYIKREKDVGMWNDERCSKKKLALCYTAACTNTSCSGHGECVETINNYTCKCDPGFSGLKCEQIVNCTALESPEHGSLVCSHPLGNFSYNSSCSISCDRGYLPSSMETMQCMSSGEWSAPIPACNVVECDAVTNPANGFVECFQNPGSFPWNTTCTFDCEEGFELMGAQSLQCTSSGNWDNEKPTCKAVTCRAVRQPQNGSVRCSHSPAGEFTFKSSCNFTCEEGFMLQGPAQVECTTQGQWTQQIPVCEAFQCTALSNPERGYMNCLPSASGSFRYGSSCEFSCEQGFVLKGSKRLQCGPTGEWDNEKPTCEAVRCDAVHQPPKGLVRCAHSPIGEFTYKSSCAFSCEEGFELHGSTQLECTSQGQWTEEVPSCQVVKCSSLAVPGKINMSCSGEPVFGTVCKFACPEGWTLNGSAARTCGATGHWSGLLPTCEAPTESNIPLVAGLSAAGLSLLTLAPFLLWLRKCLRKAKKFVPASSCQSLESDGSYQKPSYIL
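System: HUVEC / Compound: single concentration / Signal: immunofluorescence imaging / Read-out: percent E-selectin-positive cells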
FGF22 binding: shifts melting point of recombinant human FGF22 | activity (Tm shift, normalised), % at 9.99 µM | hit rate 1.5% among 340,000 | recombinant FGF22 thermal shift, SYPRO orange fluorescence; percent of sucrose octasulfate shift, DMSO zero | Q9HCT0;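 active = mean Tm shift, scaled 0 neutral to 100 positive control, at about 1.3% or above, every replicate too, limit read from the data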
Target sequence (Q9HCT0 whole entry, looked up): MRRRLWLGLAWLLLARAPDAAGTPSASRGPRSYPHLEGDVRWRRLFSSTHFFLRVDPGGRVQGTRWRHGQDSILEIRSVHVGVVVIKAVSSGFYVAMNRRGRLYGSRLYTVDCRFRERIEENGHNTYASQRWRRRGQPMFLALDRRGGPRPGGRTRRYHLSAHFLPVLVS
XiGFP reactiv: reactivates the inactive X chromosome in mouse fibroblasts | XiGFP mouse fibroblasts, % GFP-positive cells imaging, 3 d; cells co-treated with 5-aza-dC sensitizer; scaled so ellipticine positive control = 100% | hit rate 0.055% among 360,000 | activation, % at 7.58 µM;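 active = mean normalized replicate activation at least 10% and every replicate at or above 10%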
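System: SV40-immortalized XiGFP fibroblast cells, line 68-5-11 / Incubation: 3-day compound exposure, then 15 min fixation at room temperature / Compound: single concentration per compound, delivered by pin transfer / Buffer or medium: DMEM plus 5-aza-dC sensitizer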
DENV2 CPE: inhibitors of DENV2 cytopathic effect. DENV2-infected cells, cytopathic effect rescue, plate reader. CPE inhibition, % at 9.99 µM. hit rate 1.7% among 350,000; in the data active = CPE inhibition above about 20%, passing the limit was not always enough; tested in BHK-21 cells
Each line names hits and unclear results; the compound was inactive in the other large screens; ! = repeats disagree.

CN(Cc1ccccc1)C(=O)CN1C(=O)NC2(CCCC2)C1=O	none (no result: E-sel inducer)
C[C@@H]1CCCCO[C@@H](CN(C)C(=O)c2ccccc2)[C@H](C)CN([C@@H](C)CO)C(=O)c2cc(NS(=O)(=O)c3cccs3)ccc2O1	C2C12 statin 90.4 (no result: E-sel inducer)
CCC(=O)N1C[C@@H]2[C@H](c3ccccc31)[C@H](CO)N2CC1CCCC1	none
Cc1noc(C)c1NC(=O)Nc1ccc2c(c1)CC(=O)N([C@@H](C)CO)C[C@H](C)[C@@H](CN(C)S(=O)(=O)c1ccccc1)O2	E-sel inducer 49
CN1CCN(C(=O)C[C@H]2C[C@@H]3c4cc(NC(=O)Nc5ccc(F)cc5)ccc4O[C@@H]3[C@@H](CO)O2)CC1	none
Cc1ccc(OCC(=O)NC2CC(C)(C)NC(C)(C)C2)c(C)c1	none
CCOC(=O)CSc1ccc(C(=O)Nc2ccc(OC)cc2)cn1	FGF22 binding 43 (no result: PglD inh, C2C12 statin, E-sel inducer)
C[C@H]1CN([C@@H](C)CO)C(=O)Cc2cc(NC(=O)CCCCCC(=O)Nc3ccccc3N)ccc2O[C@@H]1CN(C)Cc1ccc(Oc2ccccc2)cc1	C2C12 statin 102
O=C(Nc1ccc(Br)cc1F)C1CCCN(S(=O)(=O)c2cnc[nH]2)C1 (stereo not given)	FGF22 binding 2.0 (no result: E-sel inducer)
CCN1CCN(S(=O)(=O)c2ccc(C(=O)Nc3sc4c(c3C(N)=O)CCN(CC)C4)cc2)CC1	XiGFP reactiv 54
Oc1cc2c(cc1O)C(c1ccccc1)CNCC2 (stereo not given)	DENV2 CPE 52
COc1ccc(S(=O)(=O)N2CCOCC2)cc1NC(=O)COC(=O)C1COc2ccccc2O1 (stereo not given)	E-sel inducer 118, DENV2 CPE inconclusive (no result: C2C12 statin)
C[C@H](NC(=O)C[C@@H]1C[C@H]2c3cc(NC(=O)NC4CCCC4)ccc3O[C@H]2[C@H](CO)O1)c1ccccc1	DENV2 CPE 27
CN1C(=O)C(c2cn(C)c3ccccc23)(c2cn(C)c3ccccc23)c2cc(F)ccc21	DENV2 CPE 29.5 (no result: PglD inh, C2C12 statin)
COc1ccccc1CNC(=O)c1c(-c2ccccc2Cl)noc1C	none
O=C(C[C@H]1CC[C@@H]2[C@H](COC[C@@H](O)CN2Cc2ccncc2)O1)NCC1CC1	none
COc1ccc(Cl)cc1NC(=O)C(OC)c1ccccc1 (stereo not given)	none
C[C@@H]1CN([C@H](C)CO)C(=O)c2cc(NS(=O)(=O)c3cn(C)cn3)ccc2O[C@H]1CN(C)Cc1ccc2c(c1)OCO2	none (no result: E-sel inducer)
CCOCCCNC(=O)C(c1ccc(C)cc1)N(Cc1cccs1)C(=O)c1ccccn1 (stereo not given)	XiGFP reactiv 26.2 (no result: PglD inh, C2C12 statin, E-sel inducer)
Cc1noc(C)c1NC(=O)Nc1ccc2c(c1)C(=O)N([C@@H](C)CO)C[C@H](C)[C@@H](CN(C)CC1CCCCC1)O2	none (no result: PglD inh, FGF22 binding, DENV2 CPE)
O=C(NCc1ccco1)c1ccc2c(=O)n(CC3CCCO3)c(=S)[nH]c2c1 (stereo not given)	C2C12 statin 91 (no result: E-sel inducer, FGF22 binding, XiGFP reactiv, DENV2 CPE)
O=C(C[C@H]1CC[C@@H](NC(=O)C2CC2)[C@H](CO)O1)NCc1ccccc1Cl	none
CCC(C)n1nccc1NC(=O)C(C)Cl (stereo not given)	FGF22 binding 43.4 (no result: PglD inh, C2C12 statin)
CO[C@H]1CN(C)C(=O)c2cc(NC(C)=O)ccc2OC[C@H](C)NC[C@H]1C	none (no result: PglD inh, FGF22 binding, DENV2 CPE)
Cc1noc(C)c1NC(=O)N(C)C[C@H]1Oc2ccc(NC(=O)C3CCCCC3)cc2CC(=O)N([C@H](C)CO)C[C@@H]1C	none
O=C(C[C@H]1CC[C@H]2[C@@H](COC[C@@H](O)CN2Cc2ccc3c(c2)OCO3)O1)N1CCOCC1	none
O=C1NC(=S)SC1=Cc1ccc(F)cc1	none (no result: PglD inh)
CC(C)c1ccc(NC(=O)COc2ccccn2)cc1	FGF22 binding 43.2 (no result: PglD inh, C2C12 statin)
O=C(Nc1ccccc1F)N[C@@H]1CC[C@H](CCNC(=O)C2CCCC2)O[C@@H]1CO	none
COc1cc(/C=C(\NC(C)=O)C(=O)Nc2ccccc2C)ccc1OC(C)=O	DENV2 CPE 21 (no result: C2C12 statin, E-sel inducer, FGF22 binding)
CCC(=O)Nc1ccc2c(c1)C(=O)N(C)C[C@H](OC)[C@H](C)CN(C(=O)CC1CC1)[C@@H](C)CO2	none
Nc1nnnn1CC(=O)N/N=C/c1cc([N+](=O)[O-])ccc1Cl	FGF22 binding 43 (no result: PglD inh, C2C12 statin)
Cc1ccc(C(=O)C(C)OC(=O)Cc2c[nH]c3ccccc23)cc1 (stereo not given)	DENV2 CPE 26.5 (no result: E-sel inducer)
Cc1cc(C)n(-c2nc3ccccc3c(=O)n2OCCOc2ccccc2)n1	C2C12 statin 99.5 (no result: E-sel inducer, FGF22 binding, XiGFP reactiv, DENV2 CPE)
CCn1c(N)c(C(=O)N2CCOCC2)sc1=S	C2C12 statin 129 (no result: E-sel inducer, FGF22 binding, XiGFP reactiv, DENV2 CPE)
Cc1c(NC(=O)c2ccc(C(C)(C)C)cc2)cccc1[N+](=O)[O-]	none (no result: C2C12 statin)
CCCCCCC12Cc3cc(OC)c(OC)cc3C(O1)C1=C(O2)C(C)(C)CCC1=O (stereo not given)	FGF22 binding 43 (no result: PglD inh, C2C12 statin)
COc1ccc(S(=O)(=O)Nc2ccc3c(c2)C(=O)N([C@H](C)CO)C[C@H](C)[C@H](CN(C)Cc2ccc4c(c2)OCO4)O3)cc1	none
COc1ccccc1NC(=O)Nc1ccc2c(c1)C(=O)N(C)C[C@H](OC)[C@H](C)CN[C@@H](C)CO2	none
CCCN1C[C@@H](C)[C@@H](OC)CN(C)C(=O)c2cc(NC(=O)CC)ccc2OC[C@H]1C	none (no result: PglD inh, FGF22 binding, DENV2 CPE)
C[C@@H]1CCCCO[C@@H](CN(C)Cc2ccc(Cl)c(Cl)c2)[C@H](C)CN([C@@H](C)CO)C(=O)c2cc(NC(=O)Cc3ccccc3)ccc2O1	C2C12 statin 105.7
Oc1ccc(-c2nc3ccccn3c2NCc2ccco2)cc1	C2C12 statin 81 (no result: E-sel inducer, FGF22 binding, XiGFP reactiv, DENV2 CPE)
C[C@@H]1CCCCO[C@@H](CN(C)S(=O)(=O)c2ccccc2)[C@H](C)CN([C@H](C)CO)C(=O)c2cc(NC(=O)c3ccccc3)ccc2O1	none (no result: C2C12 statin, E-sel inducer)
OC1(c2cccs2)CN(c2ccccc2)C2=[N+]1CCCC2 (stereo not given)	FGF22 binding 43
COc1ccc(S(=O)(=O)N2C[C@H](O)COC[C@H]3O[C@H](CC(=O)N(C)C)CC[C@@H]32)cc1	none
O=c1cnnc(N/N=C/C2CC=CCC2)[nH]1 (stereo not given)	FGF22 binding 44 (no result: C2C12 statin, E-sel inducer, DENV2 CPE)
CC(C)NC(=O)N(C)C[C@H]1Oc2ccc(NC(=O)NC3CCCCC3)cc2CC(=O)N([C@H](C)CO)C[C@@H]1C	none (no result: E-sel inducer)
CC(C)(C)NC(=O)CN(Cc1cccs1)C(=O)CNS(=O)(=O)c1ccc(F)cc1	FGF22 binding 43 (no result: PglD inh, C2C12 statin, E-sel inducer)
Cc1ccc(S(=O)(=O)N[C@@H]2CC[C@@H](CCNC(=O)CN3CCOCC3)O[C@@H]2CO)cc1	none
O=C(C[C@@H]1CC[C@H](NC(=O)c2ccncc2)[C@H](CO)O1)Nc1ccccc1	none
